In assay [1] the target is T1, Proteinase-activated receptor 1 (Homo sapiens) (UniProt P25116).
T1 sequence (whole entry): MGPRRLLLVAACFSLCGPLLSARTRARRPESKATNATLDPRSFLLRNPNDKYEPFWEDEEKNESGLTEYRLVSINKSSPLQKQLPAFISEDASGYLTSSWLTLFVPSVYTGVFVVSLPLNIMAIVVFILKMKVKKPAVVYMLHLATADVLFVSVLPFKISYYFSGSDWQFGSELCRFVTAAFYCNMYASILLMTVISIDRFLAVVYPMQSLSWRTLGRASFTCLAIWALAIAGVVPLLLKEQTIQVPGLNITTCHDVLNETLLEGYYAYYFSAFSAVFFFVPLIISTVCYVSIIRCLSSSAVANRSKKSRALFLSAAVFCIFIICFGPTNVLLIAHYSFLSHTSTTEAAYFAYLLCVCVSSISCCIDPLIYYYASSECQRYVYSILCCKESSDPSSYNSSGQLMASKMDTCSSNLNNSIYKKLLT
Nature of the assay: Antagonist activity at PAR1 expressed in CHO cells assessed as inhibition of SFLLR-NH2-induced calcium release at 10 uM by FLIPR assay. The class given is functional, cell-based. The procedure, abridged:
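Calcium release triggered by 1 µM SFLLR-NH₂; test compound at 10 µM, read as % inhibition of the agonist response. Values are mean SEM of at least two independent determinations, each run in triplicate.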

Assay [2] concerns the target T2, Proteinase-activated receptor 1 (Homo sapiens, UniProt P25116).
T2 sequence (P25116 whole entry): T1 sequence (whole entry)
Nature of the assay: (§1) Antagonist activity at PAR1 expressed in CHO cells assessed as inhibition of SFLLR-NH2-induced calcium release by FLIPR assay. Format: functional, cell-based. The following applies: read-out: pA2 (converted). The procedure, abridged: (§2)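 Concentration-response study in the same calcium-release screen, with release induced by 1 µM SFLLR-NH₂. Used to separate partial from fully competitive antagonists; pA₂ was derived for full antagonists only.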

A short description of assay [3]: Antiaggregatory activity in human platelets assessed as inhibition of SFLLR-induced aggregation. The class given is functional, Platelet.
In assay [4] the target is T1, Proteinase-activated receptor 1 (Homo sapiens). The assay is described as §1. Format: functional, cell-based. The procedure, abridged:
as §2

Assay [5] deals with Rattus norvegicus. Nature of the assay: Antithrombotic activity in rat assessed as increase in occlusion time of arteriovenous shunt at 1.25 mg/kg, iv. Format: functional. The procedure, abridged: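 Arteriovenous extracorporeal shunt in anesthetized rats, compound dosed at 1.25 mg/kg. Read-out is % increase of occlusion time.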

Activity calls are given as the source filed them. No cut-off for these calls is given here.

In the case of `N#Cc1ccccc1/C=C/c1c(N2CCN(CC3CCCCC3)CC2)c(=O)c1=O`, the inhibition in assay [1] stood at 84%. Besides, the Kb in assay [2] is 427 nM. In assay [3], the negative logarithm of the Kb (pKb) worked out at 4.

Take `O=C(/C=C/c1c(F)cccc1F)c1ccc(N2CCCC2)nc1`: the inhibition in assay [1] was found to be 20%.

Take `O=C(/C=C/c1ccccc1Cl)c1ccc(N2CC=CC2)cn1`: the inhibition in assay [1] was 13%.

As for `O=c1c(/C=C/c2ccccc2Cl)c(N2CCN(Cc3ccccc3)CC2)c1=O`, the inhibition in assay [1] amounted to 85%. Besides, in assay [4], the pA2 entry is “Active”.

Turning to `N#Cc1ccccc1/C=C/C(=O)N1CCC(N(Cc2ccc(F)cc2)Cc2ccccn2)C(F)C1` (stereo not drawn), the inhibition in assay [1] is 33%.

Regarding `Cc1cccc(-c2ccc(C(=O)/C=C/c3c(F)cccc3F)cn2)c1C`, the inhibition in assay [1] turned out to be 74%.

As to `O=C(/C=C/c1ccccc1Cl)N1CCN(Cc2ccc(F)cc2)CC1`, the inhibition in assay [1] was 93%. Further, the Kb in assay [2] was 380 nM. For the same compound, the pKb in assay [3] is listed as 5.52. Also, in assay [5], the Activity worked out at 28%.

With `O=C(/C=C\c1ccccc1Cl)N1CCC(N(Cc2ccc(F)cc2)Cc2ccccn2)C(F)C1` (stereo not drawn), the inhibition in assay [1] stood at 23%.

Take `O=C(/C=C/c1ccccc1Cl)c1ccc(NC2CCCC2)nc1`: the inhibition in assay [1] was found to be 11%.

Consider `O=C(c1cc2c(F)cccc2s1)N1CCN(Cc2ccccc2)CC1`, for which the inhibition in assay [1] stood at 4%.

In the case of `O=C(/C=C/c1c(F)cccc1F)c1ccc(NC2CCCCC2)nc1`, in assay [1], the inhibition was determined as 41%.

As to `O=c1c(/C=C/c2ccccc2Cl)c(N2CCN(Cc3ccc(F)cc3)CC2)c1=O`, in assay [1], the inhibition is 23%.

Take `O=C(/C=C\c1ccccc1Cl)N1CCC(Nc2ccc(F)cc2)C(F)C1` (stereo not drawn): in assay [1], the inhibition was found to be 85%. Also, in assay [2], the Kb is 389 nM. In addition, the pKb in assay [3] is given as 4.

For the compound `O=c1c(/C=C/c2ccccc2Cl)c(N2CCN(Cc3ccsc3)CC2)c1=O`, the inhibition in assay [1] is 27%.

On to `O=C(/C=C/c1c(F)cccc1F)N1CCC(NCc2ccc(F)cc2)CC1`, for which the inhibition in assay [1] was determined as 0%.

Regarding `N#Cc1ccccc1/C=C/C(=O)c1ccc(N2CC=CC2)cn1`, in assay [1], the inhibition stood at 52%.

For the compound `O=C(c1cc2ccccc2[nH]1)N1CCN(Cc2ccccc2)CC1`, the inhibition in assay [1] was 2%.

On to `Cc1cccc(-c2ccc(C(=O)/C=C/c3ccccc3Cl)cn2)c1C`, for which the inhibition in assay [1] was found to be 32%.

As to `N#Cc1ccccc1/C=C/c1c(N2CCN(Cc3ccsc3)CC2)c(=O)c1=O`, the inhibition in assay [1] was determined as 97%. In addition, the Kb in assay [2] was 389 nM. The pKb in assay [3] came to 4.

For the compound `O=C(C1=Cc2ccccc2OC1)N1CCN(Cc2ccc(F)cc2)CC1`, in assay [1], the inhibition came out at 16%.

In the case of `O=C(/C=C/c1ccccc1Cl)c1ccc(NC2CCCCC2)nc1`, in assay [1], the inhibition was determined as 97%. For the same compound, the pA2 entry in assay [4] was “Active”.

In the case of `O=c1c(/C=C/c2ccccc2Cl)c(N2CCN(CC3CCCCC3)CC2)c1=O`, the inhibition in assay [1] was 41%.

Take `N#Cc1ccccc1/C=C\C(=O)N1CCC(N(Cc2ccc(F)cc2)Cc2ccccn2)C(F)C1` (stereo not drawn): the inhibition in assay [1] is 68%. For the same compound, the Kb in assay [2] is 589 nM. For the same compound, the pKb in assay [3] was 5.68. The Activity in assay [5] worked out at 53%.

With `Cc1cccc(-c2ccc(C(=O)/C=C/c3c(F)cccc3F)nc2)c1C`, the inhibition in assay [1] was 40%.

Turning to `N#Cc1ccccc1/C=C/C(=O)c1ccc(NC2CCCCC2)nc1`, the inhibition in assay [1] was found to be 53%.

Take `Cn1c(C(=O)N2CCN(Cc3ccccc3)CC2)cc2ccccc21`: the inhibition in assay [1] is 11%.

With `N#Cc1ccccc1/C=C/C(=O)c1ccc(NC2CCCC2)nc1`, the inhibition in assay [1] is 84%. Moreover, the Kb in assay [2] was 933 nM. Also, the pKb in assay [3] is 5.05. For the same compound, the Activity in assay [5] stood at 28%.

For `O=C(c1cc2ccccc2o1)N1CCN(Cc2ccccc2)CC1`, the inhibition in assay [1] amounted to 1%.

In the case of `O=C(/C=C\c1c(F)cccc1F)N1CCC(NCc2ccc(F)cc2)C(F)C1` (stereo not drawn), the inhibition in assay [1] worked out at 25%.

Regarding `N#Cc1ccccc1/C=C\C(=O)N1CCC(NCc2ccc(F)cc2)C(F)C1` (stereo not drawn), the inhibition in assay [1] stood at 40%.

Turning to `O=C(/C=C/c1c(F)cccc1F)c1ccc(N2CC=CC2)cn1`, in assay [1], the inhibition worked out at 60%.

The inhibition is the change of the read-out against control, counted positive when it falls. In general, pKb refers to the Kb on a negative log10 scale, so that one unit is a factor of ten.

The values above are taken from ChEMBL document CHEMBL1154931, “Exploration of a new series of PAR1 antagonists” (Bioorg Med Chem Lett, 2010).
